From PubChem
In the library only some 2.5% were active in any assay of this set; here they are far more common.
HTRA1 inh: HTRA1 (human) protease inhibition. Q92743. recombinant HTRA1, FP-rhodamine activity-based probe, fluorescence polarization. inhibition, % at 5.96 µM. hit rate 0.5% among 340,000. AID 504803; in the data active means inhibition above about 36%
mABHD4 FP: inhibitors of mouse ABHD4; inhibition, % at 8.92 µM; Q8VD66; hit rate 0.54% among 370,000; purified mABHD4, FP-Rh probe fluorescence polarization;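 active means inhibition exceeding the mean over every tested compound plus 3 SD, cut at about 30% in these data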
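Doses – 8.92 µM, single dose · Material – wild-type mouse ABHD4 protein · Replication – single well per compound (singlicate) · Measure – percent inhibition of probe binding, normalized to plate controls · Schedule – 45 min compound pre-incubation plus 60 min probe step, 25 °C · Detection – fluorescence polarization with parallel and perpendicular emission, 525/598 nm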
TCR-CD3 inh: inhibitors of human TCR-CD3 interaction | TAMRA-labeled TCR probe fluorescence, biochemical | inhibition, % at 9.4 µM | hit rate 0.37% among 360,000; in the data active means inhibition above about 19%;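 further: recombinant mutant TCR 2C K166C tagged with TAMRA read by polarization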
SIAE primary: inhibitors of human sialic acid acetylesterase SIAE; Q9HAT2; SIAE FP-Rh probe binding, fluorescence polarization; inhibition, % at 9.66 µM; hit rate 0.69% among 370,000; AID 1053197;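 active means inhibition above a cutoff: mean of compounds within the control limits plus 3 SD of those, cut at about 17% in these data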
PRMT1 inh: inhibitors of human PRMT1; Q99873; recombinant PRMT1, activity-based probe fluorescence polarization; inhibition, % at 2.79 µM; hit rate 1.3% among 370,000;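 active means inhibition above about 21% made by adding two undisclosed values, limit read from the data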
Target sequence (Q99873 whole entry, looked up): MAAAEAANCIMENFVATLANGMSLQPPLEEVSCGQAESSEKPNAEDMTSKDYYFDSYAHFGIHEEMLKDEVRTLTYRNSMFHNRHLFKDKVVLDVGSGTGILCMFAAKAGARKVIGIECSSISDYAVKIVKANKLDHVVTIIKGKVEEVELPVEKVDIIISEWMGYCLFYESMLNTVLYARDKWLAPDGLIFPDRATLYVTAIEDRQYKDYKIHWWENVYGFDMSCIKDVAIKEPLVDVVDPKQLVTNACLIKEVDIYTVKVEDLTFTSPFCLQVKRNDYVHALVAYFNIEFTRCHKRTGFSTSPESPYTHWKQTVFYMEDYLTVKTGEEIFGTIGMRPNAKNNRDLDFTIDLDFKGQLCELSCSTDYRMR
PRMT1 confirm: confirmation of human PRMT1 inhibitors; shares compounds with PRMT1 inh; recombinant His-PRMT1, activity-based probe fluorescence polarization; inhibition, % at 2.79 µM; hit rate 42% among 3,300; AID 687036;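 active means mean inhibition across replicates above the hit cutoff derived for the earlier primary screen, cut at about 22% in these data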
ABHD4 confirm: confirmation of mouse ABHD4 inhibitors. shares compounds with mABHD4 FP. purified mABHD4, FP-Rh probe fluorescence polarization. inhibition, % at 8.92 µM. hit rate 55% among 1,800;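 active means mean inhibition across replicates above the hit cutoff set in the primary screen, cut at about 30% in these data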
SIAE inh conf: human SIAE inhibition, confirmation; shares compounds with SIAE primary; inhibition, % at 9.66 µM; SIAE FP-Rh activity-based probe, fluorescence polarization; hit rate 13% among 2,300;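 active means mean inhibition of the replicates above the hit cutoff set in the primary screen, cut at about 17% in these data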;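 further: inhibitors lower polarization as more probe stays unbound to SIAE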
Hits are given with their value; i = inactive; nt = no result shown.

SMILES	HTRA1 inh	mABHD4 FP	TCR-CD3 inh	SIAE primary	PRMT1 inh	PRMT1 confirm	ABHD4 confirm	SIAE inh conf
CCCN1C(=O)c2cccc3c(N4CCCCC4)ccc(c23)C1=O	i	i	i	20	84	51	nt	i
CCCCC/C=C/C1=CC(=O)C[C@H](c2ccc(OC)c(OC)c2)C1	i	i	i	i	i	nt	nt	nt
COc1ccccc1NC(=O)Cn1c(CCC(=O)O)ccc1-c1ccc(C)cc1	i	i	i	i	i	nt	nt	nt
NNC(=S)Nc1cccc(-c2n[nH]c(=S)o2)c1	i	35	i	i	34	i	i	nt
C=CCn1c(O)c(C2=c3ccccc3=NC2=O)c2ccccc21	i	38	i	28	42	45	44	i
CC(C)(C)c1nn(-c2ccccc2)c2[nH]c(=O)c(C=O)cc12	i	i	i	i	i	nt	nt	nt
O=C1C2C3C=CC(C3=C3CCCCC3)C2C(=O)N1c1ccccc1 (stereo unspecified)	i	i	i	19	43	i	nt	i
CCC(C)(C)c1ccc(OCCCC[n+]2cccc(C)c2)c(C(C)(C)CC)c1	i	i	i	i	i	nt	nt	nt
Cc1ccc(N2CC(C(=O)Nc3ccc(S(=O)(=O)Nc4ncccn4)cc3)CC2=O)cc1C (stereo unspecified)	i	i	i	i	i	nt	nt	nt
COc1ccccc1C(=O)N1CCN(c2ccc(N3CCOCC3)nn2)CC1	i	i	i	i	38	i	nt	nt
COc1ccc(S[C@]2(C(=O)N3CCN(C(C)=O)CC3)CC(=O)N(C(=O)c3ccccc3)[C@@H]2c2ccc(OC)cc2)cc1	nt	i	nt	18	83	82	nt	i
COc1ccccc1OCC(=O)NNC(=O)Nc1ccccc1	i	i	i	i	i	nt	nt	nt
Cc1ccc(-c2ccccc2)n1-c1ccc(C(=O)O)cc1	i	36	i	i	73	i	i	nt
O=C(Oc1cccc2cccnc12)c1cccc([N+](=O)[O-])c1	i	i	i	i	i	nt	nt	nt
Cc1ccc(S(=O)(=O)/N=C2/NC(=O)/C(=C\c3ccco3)S2)cc1	i	32	i	i	28	i	i	nt
Cc1cc(C)n2c(Nc3ccc4c(c3)OCCO4)c(-c3ccc(C)o3)nc2n1	i	i	i	17	31	i	nt	i
Cc1ccccc1/C=N/Nc1nc2ccccc2[nH]1	i	i	i	i	i	nt	nt	nt
N#CC1=C(N)n2c(s/c(=C\c3cccs3)c2=O)=C(C#N)C1c1cccs1 (stereo unspecified)	i	i	i	i	i	nt	nt	nt
O=C(/C=C\c1ccco1)NC(=S)Nc1ccccc1O	i	i	i	i	i	nt	nt	nt
O=C(/C=C/c1ccc([N+](=O)[O-])cc1)c1cccs1	i	i	i	i	i	nt	nt	nt
Cn1c2ccccc2c(=O)c2c(=O)n(C3CCCCC3)c(-c3ccco3)nc21	i	i	i	i	i	nt	nt	nt
Nc1ccc2cc3ccccc3cc2c1	i	i	i	i	i	nt	nt	nt
CN(Cc1ccccc1)C(=O)c1cccc(NC(=O)Cc2ccc(NC(=O)C3CCCN(C(=O)C4CCCC4)C3)cc2)c1 (stereo unspecified)	i	i	i	i	i	nt	nt	nt
COC/C=C/C1=CC2=CC(=O)C(C)(OC(=O)c3cnc4ccccc4n3)C(=O)C2=CN1Cc1ccc(OC)cc1 (stereo unspecified)	i	i	i	i	i	nt	nt	nt
O=C(CC1SC(=O)N(c2ccccc2)C1=O)Nc1ccccc1 (stereo unspecified)	i	i	i	26	81	93	nt	i
SMILES	HTRA1 inh	mABHD4 FP	TCR-CD3 inh	SIAE primary	PRMT1 inh	PRMT1 confirm	ABHD4 confirm	SIAE inh conf
CC1(C(=O)O)CCC(C(=O)Nc2cccc(F)c2)C1(C)C (stereo unspecified)	i	i	i	i	i	nt	nt	nt
Cc1ccc([C@@H]2C3COCC=C3C(C#N)=C(N)C2(C#N)C#N)o1 (stereo partly specified)	i	i	i	18	28	i	nt	i
CCCCCCCCSC1=CC(=O)C(OC)=C(OC)C1=O	i	39	i	21	39	88	52	i
CCOC(=O)CCCCCC(=O)Nc1ccc2c(c1)C(=O)N([C@@H](C)CO)C[C@@H](C)[C@H](CN(C)C(=O)Nc1ccccc1)OCCCC[C@H](C)O2	i	i	i	i	i	nt	nt	nt
O=C(O)C(Cc1ccccc1)N1C(=O)C=CC1=O (stereo unspecified)	i	i	i	i	52.5	64.4	nt	nt
CCCCCCn1c(=O)[nH]c2nc3cc(N)ccc3nc2c1=O	nt	50	i	18	124	104	40	i
Cc1cccc(C=Nc2ccc3c4c(cccc24)CC3)c1O	i	34	i	21	36	i	i	i
